Activity calls are given as the source filed them.
Key:
[1] = target: Muscarinic acetylcholine receptor M4 (Homo sapiens) (UniProt P08173); assay: Displacement of [3H]-QNB/[3H]-NMS from human recombinant muscarinic acetylcholine M4 receptor expressed in stable CHO cells incubated for 90 mins by microbeta scintillation counting method; format: cell-based
[2] = target: Histamine H4 receptor (Homo sapiens) (UniProt Q9H3N8); assay: Displacement of [3H]-Histamine from human recombinant histamine H4 receptor expressed in HEKT cells incubated for 90 mins by microbeta scintillation counting method; format: cell-based
[3] = target: Alpha-1B adrenergic receptor (Homo sapiens) (UniProt P35368); assay: Displacement of [3H]-8-OH-DPAT from human recombinant alpha1B adrenergic receptor expressed in HEKT cells at 10 uM incubated for 90 mins by microbeta scintillation counting method; format: cell-based
Summary of the method: (§1)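 Primary radioligand binding screen run by the NIMH Psychoactive Drug Screening Program, with one test level of 10 μM. The read-out was inhibition of radioligand binding at each receptor.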

Rattus norvegicus = species on record: Rattus norvegicus; assay: Displacement of [3H]-PK11195 from PBR in rat brain incubated for 90 mins by microbeta scintillation counting method; format: tissue-based
[4] = target: 5-hydroxytryptamine receptor 2B (Homo sapiens) (UniProt P41595); assay: Displacement of [3H]-LSD from human recombinant 5HT2B receptor expressed in stable HEK cells at 10 uM incubated for 90 mins by microbeta scintillation counting method; format: cell-based; summary of the method: as §1
[5] = target: GABA-A receptor; anion channel (Rattus norvegicus) (UniProt O09028+P15431+P18506+P18508+P19969+P20236+P23574+P23576+P28471+P28473+P30191+P62813+P63079+P63138+Q91ZM7+Q9ES14); assay: Displacement of [3H]-Muscimol from GABAA receptor in rat brain incubated for 90 mins by microbeta scintillation counting method; format: tissue-based
[6] = target: 5-hydroxytryptamine receptor 2A (Homo sapiens) (UniProt P28223); assay: Displacement of [3H]-ketanserin from human recombinant 5HT2A receptor expressed in HEKT cells at 10 uM incubated for 90 mins by microbeta scintillation counting method; format: cell-based; summary of the method: as §1
[7] = target: Muscarinic acetylcholine receptor M2 (Homo sapiens) (UniProt P08172); assay: Displacement of [3H]-QNB/[3H]-NMS from human recombinant muscarinic acetylcholine M2 receptor expressed in stable CHO cells incubated for 90 mins by microbeta scintillation counting method; format: cell-based
[8] = target: Histamine H1 receptor (Homo sapiens) (UniProt P35367); assay: Displacement of [3H]-Pyrilamine from human recombinant histamine H1 receptor expressed in stable HEK cells incubated for 90 mins by microbeta scintillation counting method; format: cell-based
[9] = target: Histamine H3 receptor (Homo sapiens) (UniProt Q9Y5N1); assay: Displacement of [3H]-alpha-methylhistamine from human recombinant histamine H3 receptor expressed in Flp-In HEK cells incubated for 90 mins by microbeta scintillation counting method; format: cell-based
[10] = target: Sodium-dependent noradrenaline transporter (Homo sapiens) (UniProt P23975); assay: Displacement of [3H]-Nisoxetine from human recombinant NET receptor expressed in stable HEK cells incubated for 90 mins by microbeta scintillation counting method; format: cell-based

Measured: inhibition

Alpha-1B adrenergic receptor (Homo sapiens), sequence (P35368 whole entry): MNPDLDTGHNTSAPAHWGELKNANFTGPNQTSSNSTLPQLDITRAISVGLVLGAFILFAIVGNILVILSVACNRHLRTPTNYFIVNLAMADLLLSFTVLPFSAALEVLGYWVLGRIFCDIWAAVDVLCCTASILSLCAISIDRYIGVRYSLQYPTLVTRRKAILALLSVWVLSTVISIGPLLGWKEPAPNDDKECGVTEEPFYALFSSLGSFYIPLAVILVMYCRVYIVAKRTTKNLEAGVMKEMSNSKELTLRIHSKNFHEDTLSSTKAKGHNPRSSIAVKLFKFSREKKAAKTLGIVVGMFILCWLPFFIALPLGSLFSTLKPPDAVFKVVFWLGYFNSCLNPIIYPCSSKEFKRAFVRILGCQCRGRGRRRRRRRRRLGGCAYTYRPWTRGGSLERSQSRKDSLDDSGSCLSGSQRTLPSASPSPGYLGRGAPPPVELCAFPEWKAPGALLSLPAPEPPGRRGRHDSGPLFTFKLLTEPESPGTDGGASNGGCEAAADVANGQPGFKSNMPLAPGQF
Sodium-dependent noradrenaline transporter (Homo sapiens), sequence (P23975 whole entry): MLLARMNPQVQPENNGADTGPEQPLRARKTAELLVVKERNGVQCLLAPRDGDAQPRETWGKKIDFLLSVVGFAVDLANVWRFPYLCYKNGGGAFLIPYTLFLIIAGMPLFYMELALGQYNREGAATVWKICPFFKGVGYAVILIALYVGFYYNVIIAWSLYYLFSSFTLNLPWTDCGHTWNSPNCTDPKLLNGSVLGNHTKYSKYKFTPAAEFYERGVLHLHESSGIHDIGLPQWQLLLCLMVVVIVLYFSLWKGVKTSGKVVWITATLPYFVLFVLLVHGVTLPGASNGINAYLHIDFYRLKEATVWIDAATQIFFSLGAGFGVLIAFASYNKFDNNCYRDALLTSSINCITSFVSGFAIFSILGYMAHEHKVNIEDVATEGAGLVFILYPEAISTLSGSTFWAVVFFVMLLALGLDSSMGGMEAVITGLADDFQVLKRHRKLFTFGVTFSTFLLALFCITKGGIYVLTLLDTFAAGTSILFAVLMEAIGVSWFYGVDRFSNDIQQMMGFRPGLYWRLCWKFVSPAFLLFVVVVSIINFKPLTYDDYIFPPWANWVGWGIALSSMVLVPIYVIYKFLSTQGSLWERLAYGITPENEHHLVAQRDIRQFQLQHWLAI
Histamine H1 receptor (Homo sapiens), sequence (P35367 whole entry): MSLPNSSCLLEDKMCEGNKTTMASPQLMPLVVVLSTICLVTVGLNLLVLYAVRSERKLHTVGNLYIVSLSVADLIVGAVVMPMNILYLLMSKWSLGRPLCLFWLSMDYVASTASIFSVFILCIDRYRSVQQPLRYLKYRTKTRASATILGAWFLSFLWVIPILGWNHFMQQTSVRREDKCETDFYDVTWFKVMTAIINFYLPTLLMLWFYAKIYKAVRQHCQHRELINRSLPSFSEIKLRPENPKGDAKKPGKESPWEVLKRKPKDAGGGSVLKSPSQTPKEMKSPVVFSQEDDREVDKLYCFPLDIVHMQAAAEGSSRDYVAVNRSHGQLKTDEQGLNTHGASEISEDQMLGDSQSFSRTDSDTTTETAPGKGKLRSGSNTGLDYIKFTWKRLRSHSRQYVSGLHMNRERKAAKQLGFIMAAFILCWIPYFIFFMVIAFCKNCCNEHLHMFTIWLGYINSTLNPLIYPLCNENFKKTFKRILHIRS
Muscarinic acetylcholine receptor M4 (Homo sapiens), sequence (P08173 whole entry): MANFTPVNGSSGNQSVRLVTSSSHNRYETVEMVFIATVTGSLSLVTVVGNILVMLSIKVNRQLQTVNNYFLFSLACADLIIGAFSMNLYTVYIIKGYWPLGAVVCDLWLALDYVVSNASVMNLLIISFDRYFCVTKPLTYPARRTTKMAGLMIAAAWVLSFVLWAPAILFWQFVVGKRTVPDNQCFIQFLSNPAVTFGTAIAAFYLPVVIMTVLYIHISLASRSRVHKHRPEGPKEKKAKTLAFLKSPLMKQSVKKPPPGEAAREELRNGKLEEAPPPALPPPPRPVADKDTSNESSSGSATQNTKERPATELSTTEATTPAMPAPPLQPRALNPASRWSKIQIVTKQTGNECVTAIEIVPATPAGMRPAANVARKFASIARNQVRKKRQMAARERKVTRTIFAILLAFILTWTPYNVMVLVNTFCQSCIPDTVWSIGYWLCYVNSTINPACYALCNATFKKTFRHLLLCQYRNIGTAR
5-hydroxytryptamine receptor 2B (Homo sapiens), sequence (P41595 whole entry): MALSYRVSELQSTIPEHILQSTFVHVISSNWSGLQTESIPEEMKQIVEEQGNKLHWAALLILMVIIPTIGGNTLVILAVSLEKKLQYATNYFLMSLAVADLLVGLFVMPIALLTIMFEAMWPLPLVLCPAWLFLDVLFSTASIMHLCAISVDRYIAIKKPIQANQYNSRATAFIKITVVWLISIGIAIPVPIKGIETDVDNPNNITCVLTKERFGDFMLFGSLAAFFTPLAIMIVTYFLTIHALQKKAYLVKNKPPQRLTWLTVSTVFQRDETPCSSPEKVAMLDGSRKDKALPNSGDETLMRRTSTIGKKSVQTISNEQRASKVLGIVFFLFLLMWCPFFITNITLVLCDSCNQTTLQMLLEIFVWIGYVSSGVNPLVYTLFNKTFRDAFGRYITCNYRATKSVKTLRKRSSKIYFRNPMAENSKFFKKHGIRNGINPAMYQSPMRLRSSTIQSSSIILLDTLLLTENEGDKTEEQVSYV
Muscarinic acetylcholine receptor M2 (Homo sapiens), sequence (P08172 whole entry): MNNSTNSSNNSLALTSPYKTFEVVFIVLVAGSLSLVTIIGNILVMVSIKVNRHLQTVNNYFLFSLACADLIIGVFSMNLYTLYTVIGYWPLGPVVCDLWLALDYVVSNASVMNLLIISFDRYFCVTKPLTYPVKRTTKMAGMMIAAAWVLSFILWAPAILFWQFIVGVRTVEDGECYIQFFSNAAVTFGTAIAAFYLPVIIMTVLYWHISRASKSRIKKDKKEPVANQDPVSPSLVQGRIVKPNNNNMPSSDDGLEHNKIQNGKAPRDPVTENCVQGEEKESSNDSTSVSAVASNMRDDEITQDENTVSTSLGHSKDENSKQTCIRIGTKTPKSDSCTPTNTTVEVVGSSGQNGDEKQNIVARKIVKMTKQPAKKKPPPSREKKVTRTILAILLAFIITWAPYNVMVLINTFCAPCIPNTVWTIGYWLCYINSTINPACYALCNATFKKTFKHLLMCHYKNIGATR
Histamine H4 receptor (Homo sapiens), sequence (Q9H3N8 whole entry): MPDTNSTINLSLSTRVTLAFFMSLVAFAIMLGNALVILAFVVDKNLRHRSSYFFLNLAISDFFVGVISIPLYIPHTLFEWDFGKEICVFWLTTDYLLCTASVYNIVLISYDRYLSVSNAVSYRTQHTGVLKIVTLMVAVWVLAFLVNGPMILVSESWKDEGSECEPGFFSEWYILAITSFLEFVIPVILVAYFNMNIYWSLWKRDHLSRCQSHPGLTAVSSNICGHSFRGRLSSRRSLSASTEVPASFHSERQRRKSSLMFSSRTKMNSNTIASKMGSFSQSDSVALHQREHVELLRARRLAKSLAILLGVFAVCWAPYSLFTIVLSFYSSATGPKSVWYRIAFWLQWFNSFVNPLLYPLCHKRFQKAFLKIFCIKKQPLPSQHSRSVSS
Histamine H3 receptor (Homo sapiens), sequence (Q9Y5N1 whole entry): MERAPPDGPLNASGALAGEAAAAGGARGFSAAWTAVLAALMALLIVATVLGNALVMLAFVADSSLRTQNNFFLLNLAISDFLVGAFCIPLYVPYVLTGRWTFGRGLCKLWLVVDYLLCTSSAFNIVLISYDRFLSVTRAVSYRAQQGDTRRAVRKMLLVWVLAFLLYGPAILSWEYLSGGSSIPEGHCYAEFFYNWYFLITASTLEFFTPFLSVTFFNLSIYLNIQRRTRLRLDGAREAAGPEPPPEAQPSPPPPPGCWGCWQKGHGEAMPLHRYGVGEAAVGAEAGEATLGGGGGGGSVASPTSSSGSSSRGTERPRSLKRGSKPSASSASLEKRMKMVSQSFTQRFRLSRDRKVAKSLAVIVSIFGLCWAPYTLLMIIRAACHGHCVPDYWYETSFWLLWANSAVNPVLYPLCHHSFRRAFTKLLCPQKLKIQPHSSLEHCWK
5-hydroxytryptamine receptor 2A (Homo sapiens), sequence (P28223 whole entry): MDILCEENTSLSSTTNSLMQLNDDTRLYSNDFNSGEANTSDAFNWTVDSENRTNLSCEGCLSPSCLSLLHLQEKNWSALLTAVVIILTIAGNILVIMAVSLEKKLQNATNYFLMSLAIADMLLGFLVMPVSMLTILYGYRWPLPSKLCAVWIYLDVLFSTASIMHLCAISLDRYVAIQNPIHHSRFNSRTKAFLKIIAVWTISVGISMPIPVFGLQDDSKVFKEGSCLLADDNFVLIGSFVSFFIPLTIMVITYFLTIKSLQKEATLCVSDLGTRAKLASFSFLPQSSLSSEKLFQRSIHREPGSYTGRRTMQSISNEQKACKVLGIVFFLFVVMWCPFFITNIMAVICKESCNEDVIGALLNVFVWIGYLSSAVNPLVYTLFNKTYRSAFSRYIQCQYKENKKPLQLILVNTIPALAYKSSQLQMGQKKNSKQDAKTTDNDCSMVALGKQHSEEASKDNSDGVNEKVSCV

Cn1c2cccc(=O)c-2nc2ccccc21 [PYOCYANIN]
inactive: all assays above

Reference: ChEMBL document CHEMBL4312019, “Design, synthesis, and evaluation of compounds capable of reducing Pseudomonas aeruginosa virulence” (Eur J Med Chem, 2020)
